MBD2 DNA inh: MBD2-methylated oligo binding inhibition; TR-FRET, MBD2 binding to methylated oligonucleotide; inhibition, % at 4.4 µM; hit rate 0.31% among 370,000; in the data active = inhibition above about 13%
SIAE inh: human SIAE inhibition, primary screen; SIAE FP-Rh probe binding, fluorescence polarization; inhibition, % at 9.66 µM; Q9HAT2; AID 1053197; hit rate 0.69% among 370,000;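 active = inhibition above a cutoff: mean of compounds within the control limits plus 3 SD of those, cut at about 17% in these data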
TDP2 absorb: blocks human TDP2 phosphodiesterase activity. O95551. recombinant TDP2, T5PNP hydrolysis, p-nitrophenol absorbance 415 nm. inhibition, % at 12.8 µM. hit rate 0.34% among 370,000;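 active = inhibition above the mean of all tested compounds plus 3 SD, set per campaign, cut at about 25% in these data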
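Read-out basis: percent inhibition. System: recombinant human TDP2. Buffer or medium: Mg2+-containing Tris-HCl buffer, pH 7.5. Repeats: single replicate. Timing: reaction 2 h, 37 °C. Benchmarks: high control without enzyme, low control DMSO plus TDP2. Probe or stimulus: 5 mM T5PNP. Doses: 12.8 µM only. Measured by: epi absorbance of p-nitrophenol freed from T5PNP by hydrolysis.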
PRMT1 inh: inhibitors of human PRMT1; Q99873; recombinant PRMT1, activity-based probe fluorescence polarization; inhibition, % at 2.79 µM; hit rate 1.3% among 370,000; AID 652257;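 active = inhibition above about 21% made by adding two undisclosed values, limit read from the data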
Target sequence (Q99873 whole entry, looked up): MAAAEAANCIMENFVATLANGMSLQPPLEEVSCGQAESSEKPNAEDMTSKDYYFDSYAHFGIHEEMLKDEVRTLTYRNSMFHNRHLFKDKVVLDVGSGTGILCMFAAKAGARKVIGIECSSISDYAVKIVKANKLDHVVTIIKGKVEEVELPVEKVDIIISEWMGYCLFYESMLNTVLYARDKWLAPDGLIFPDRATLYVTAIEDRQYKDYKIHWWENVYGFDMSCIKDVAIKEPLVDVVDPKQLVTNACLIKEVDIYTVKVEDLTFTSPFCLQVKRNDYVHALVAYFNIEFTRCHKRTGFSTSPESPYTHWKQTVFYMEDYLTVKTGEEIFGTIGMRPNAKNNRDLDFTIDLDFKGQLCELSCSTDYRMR
LEDGF integ inh: blocks HIV-1 LEDGF/p75-dependent DNA integration; TR-FRET IN-LEDGF/p75 DNA integration, Eu/Cy5; inhibition, % at 3.7 µM; hit rate 0.64% among 370,000;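 active = inhibition above the screen-wide mean plus 3 SD, cut at about 13% in these data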;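 also: signal is the Cy5 over europium emission ratio at 671 and 618 nm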
UHRF1 MBD2 ctr: blocks human UHRF1 binding to methylated DNA. inhibition, % at 4.4 µM. AID 687016. UHRF1 binding to methylated oligo, TR-FRET. Q96T88. hit rate 0.75% among 370,000; in the data active = inhibition above about 21%;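 also: UHRF1 SRA domain binding a hemimethylated CpG hairpin DNA probe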
IN multimer up: counter-screen for LEDGF/p75 integration inhibitors: HIV-1 integrase multimerization activators; hit rate 17% among 2,000; TR-FRET HIV-1 integrase multimerization, biochemical; activation, % at 7.7 µM; shares compounds with LEDGF integ inh; AID 1053131; in the data active = activation above about 8.9%
TRFRET interf: optically interferes with TR-FRET readout in LEDGF counter-screen; 2,000 tested, under 10 active; AID 1053135; inhibition, % at 7.7 µM; TR-FRET optical interference counterscreen, HIV-1 IN multimerization; shares compounds with LEDGF integ inh;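 active = inhibition above the mean over all tested compounds plus 3 SD, which no compound reached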
LEDGF integ conf: confirmation of HIV-1 LEDGF/p75-dependent integration inhibitors; inhibition, % at 3.7 µM; TR-FRET LEDGF/p75-dependent HIV-1 integration, biochemical; shares compounds with LEDGF integ inh; AID 1053136; hit rate 36% among 2,000; in the data active = inhibition above about 14%
A number is an active result; - = inactive; . = no result given. Compounds with a hit are over-represented: about 3.3% of the library has one in this group of screens.

SMILES	MBD2 DNA inh	SIAE inh	TDP2 absorb	PRMT1 inh	LEDGF integ inh	UHRF1 MBD2 ctr	IN multimer up	TRFRET interf	LEDGF integ conf
O=C(CSc1nnc(CNC(=O)c2cccc(C(F)(F)F)c2)o1)NC1CCCC1	-	-	-	-	45	-	-	-	-
Cc1nc(N2CCN(C(=O)C3CC3)CC2)c2c3c(sc2n1)CC(C)CC3 (stereo not drawn)	-	-	-	-	-	-	.	.	.
Oc1ccc(/C=N/N2CCCCC2)c(O)c1O	-	-	-	23.5	28.2	-	-	-	24.7
CSCCCNC(=O)Cn1nc(Cc2ccncc2)c2ccccc2c1=O	-	-	-	-	-	-	.	.	.
O=C(c1ccc2c(c1)N(Cc1ccccc1F)C(=O)c1ccccc1S2)N1CCOCC1	-	-	-	-	30.0	-	-	-	-
CCn1c(C)cc(/C=C2\NC(=O)N(Cc3ccccc3)C2=O)c1C	-	-	-	-	17	-	-	-	-
O=C(NCC1CC1)c1cccc2c1C(=O)c1ccc(N3CCCC3)cc1S2(=O)=O	-	-	-	-	27	-	-	-	-
COc1ccc(C(=O)OCCCN(C)C2CN(Cc3cn(Cc4ccc([N+](=O)[O-])cc4)nn3)S(=O)(=O)C2)cc1OC (stereo not drawn)	-	-	-	-	-	-	.	.	.
CCC(=O)N1CCC(C(=O)NC2CCCc3ccccc32)CC1 (stereo not drawn)	-	-	-	-	-	-	.	.	.
Cc1cc(-c2csc(N)n2)c(C)n1Cc1ccco1	-	-	-	-	24	-	17	-	80
Cc1ccc(C)c(N=Cc2cc3c(cc2[N+](=O)[O-])OCO3)c1	-	26.7	-	21.7	39.7	37.6	-	-	-
CN(C)[C@@H]1CCN(c2ccc3c(c2)O[C@H]2CCN(C2)S3(=O)=O)C1	-	-	-	-	-	-	.	.	.
Cc1ccc(Cc2c(-c3ccccc3)nc3c(Cl)cc(C(F)(F)F)cn23)cc1	-	-	-	-	20	-	-	-	-
Nc1ccc2cc3ccc(N)cc3nc2c1	-	-	-	148	44	-	33	-	74
Cc1cccc(NC(=O)NCCCN2CCN(c3ccc(F)cc3)CC2)c1	-	-	-	-	-	-	.	.	.
O=CN1CCC(=O)N(Cc2ccccc2)c2ccccc21	-	-	-	-	-	-	.	.	.
Nc1ccn([C@@H]2O[C@H](C(=O)N3CCCN(Cc4ccccc4F)CC3)[C@@H](O)[C@H]2O)c(=O)n1	-	-	-	-	-	-	.	.	.
COc1cccc(N(C)C(=O)[C@@H](C2CC2)[C@@H](O)c2ccc(C(C)=O)cc2)c1	-	-	-	-	-	-	.	.	.
CC(=O)Nc1ccc(-c2ccnc3c2CC(C(=O)Nc2cccc(N(C)C)c2)O3)cc1 (stereo not drawn)	-	-	-	-	24	-	-	-	-
CC1CN(C)C(C)C/C1=N\Oc1ccc([N+](=O)[O-])cc1 (stereo not drawn)	-	-	-	-	-	-	.	.	.
Cc1ccc(C)c(Nc2ccc(C(=O)NCCc3ccccc3)cn2)c1	-	-	-	-	37	-	-	-	-
O=C(C(O)c1ccc(Br)cc1)N1CCC(Nc2ccc3[nH]ncc3c2)CC1 (stereo not drawn)	-	-	-	-	17	-	-	-	-
Cc1cccc(C)c1-n1nnnc1C1(C)CCC(=O)N1CCCn1ccnc1 (stereo not drawn)	-	-	-	-	-	-	.	.	.
CCCN1CCS(=O)(=O)N(Cc2cn(Cc3ccc(C)cc3)nn2)C(C(=O)OC)C1 (stereo not drawn)	-	-	-	-	-	-	.	.	.
O=C(Nc1ccc(F)c(F)c1)c1ccc(-n2cncn2)c([N+](=O)[O-])c1	-	-	-	-	-	-	.	.	.
Cc1ccc(C(=O)Nc2ccc(N3CCN(C(=O)c4ccco4)CC3)cc2)cc1	-	-	-	-	-	-	.	.	.
Cc1ccc(NC(=O)C2CCCN2C(=O)NC2CCCCC2)cc1C (stereo not drawn)	-	-	-	-	53	-	-	-	-
O=C(N/N=C/c1cc(Br)ccc1O)c1ccncc1	-	-	-	-	-	-	.	.	.

From PubChem BioAssay
